SMILES strings stand for the structures. Peptide text beside a SMILES is read from it. * marks the point of attachment. NHPhenethyl = c1ccc(CCN*)cc1

From ChEMBL document CHEMBL1128452, “Pseudodipeptide inhibitors of protein farnesyltransferase” (J Med Chem, 1995) come the findings set out here.

One experiment relates to NIH3T3. Nature of the experiment: Highest nontoxic concentration for cultured NIH 3T3 cells assessed by MTT staining. The experiment is classed as functional, Mus musculus. Summed up: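 NIH 3T3 cells exposed to compound for 48 h. Viability read by MTT staining. The value reported is the highest concentration the cells tolerated without toxicity.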
Experiment [1] addresses Protein farnesyltransferase (Bos taurus, UniProt P29702+P49355). Nature of the experiment: In vitro concentration required to reduce Farnesyltransferase catalyzed incorporation of [3H]FPP into recombinant Ha-Ras protein by 50%. The experiment is classed as protein-complex assay. Summed up:
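Farnesyltransferase was purified from bovine brain and used at ca. 1 nM. It was incubated with compound, [³H]FPP and recombinant Harvey-Ras. Total protein was acid-precipitated and Ras-bound label counted by scintillation. IC50 is the concentration halving incorporation relative to a no-inhibitor control. Values are mean ± SEM of the stated number of determinations, or a single determination estimated reliable within 2-fold.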

The target in experiment [2] is Geranylgeranyl transferase type I (Bos taurus, UniProt P29702+Q5EAD5). Nature of the experiment: Inhibition of bovine Geranylgeranyl transferase type I. Format: protein-complex assay.

On to `CCC(C)[C@H](NC[C@@H](N)CS)C(=O)NCc1ccc(OC)cc1` (stereo partly specified), for which, in the experiment with NIH3T3, the Cytotoxic endpoint is 50 µM. In addition, the IC50 (usually the concentration that gives 50% inhibition) in experiment [1] is 660 nM.
Consider `CCC(C)[C@H](NC[C@@H](N)CS)C(=O)N(C)Cc1ccccc1` (stereo partly specified), for which, in experiment [1], the IC50 is 945 nM.
In turn, `CCC(C)[C@H](NC[C@@H](N)CS)C(=O)NCCC(C)C` (stereo partly specified) gave an IC50 in experiment [2] of 100000 nM.
For the molecule `CCC[C@H](NC[C@@H](N)CS)C(=O)NCc1ccccc1`, the IC50 in experiment [1] is 600 nM.
On to `CCC(C)[C@H](NC[C@@H](N)CS)C(=O)NCc1ccc(C)cc1C` (stereo partly specified), for which, in the experiment on NIH3T3, the Cytotoxic endpoint was found to be 10 µM. Further, the IC50 came to 120 nM in experiment [1] and 30000 nM in experiment [2].
For the molecule `CCCC[C@H](NC[C@@H](N)CS)C(=O)NCc1ccccc1`, in experiment [1], the IC50 was 900 nM.
In the case of `CCC(C)[C@H](NC[C@@H](N)CS)C(=O)NC(CO)Cc1ccccc1` (stereo partly specified), the IC50 in experiment [1] is 370 nM.
Regarding `C[C@H](NC[C@@H](N)CS)C(=O)NCc1ccccc1`, the IC50 in experiment [1] was 2000 nM.
The molecule `CCC(C)[C@H](NC[C@@H](N)CS)C(=O)NCc1cccc(Cl)c1Cl` (stereo partly specified) yielded a Cytotoxic endpoint in the experiment on NIH3T3 of 5 µM. The IC50 in experiment [1] came out at 23 nM; in experiment [2], 6800 nM.
The matching figures for `CCC(C)[C@H](NC[C@@H](N)CS)C(=O)NCc1ccc(S(N)(=O)=O)cc1` (stereo partly specified): 100 µM, 400 nM and 21000 nM.
The matching figures for `CCC(C)[C@H](NC[C@@H](N)CS)C(=O)NCc1ccc(Cl)cc1Cl` (stereo partly specified): 10 µM, 97 nM and 10000 nM.
As to `CCC(C)[C@H](NC(=O)CCS)C(=O)NCCc1ccccc1` (stereo partly specified), the Cytotoxic endpoint in the experiment with NIH3T3 came to 10 µM. Further, the IC50 in experiment [1] is > 10000 nM.
Take `CCC(C)[C@@H](CNCCc1ccccc1)NC[C@@H](N)CS` (stereo partly specified): the Cytotoxic endpoint with NIH3T3 was 10 µM.
`CCC(C)[C@H](NC[C@@H](N)CS)C(=O)Nc1cccc(C)c1` (stereo partly specified): the Cytotoxic endpoint in the experiment on NIH3T3 stood at 25 µM. Besides, the results for the IC50 in experiment [1] and in experiment [2] were 46 nM and 6200 nM, respectively.
For the molecule `CC[C@H](NC[C@@H](N)CS)C(=O)NCc1ccccc1`, the IC50 in experiment [1] turned out to be 1100 nM.
With `CCC(C)[C@H](NC[C@@H](N)CS)C(=O)NCc1cccc(C)c1` (stereo partly specified), the Cytotoxic endpoint with NIH3T3 worked out at 25 µM. Besides, in experiment [1], the IC50 stood at 1000 nM.
`CCCCN(Cc1ccccc1)C(=O)[C@@H](NC[C@@H](N)CS)C(C)CC` (stereo partly specified): the IC50 in experiment [1] came out at 1300 nM.
With `CCC(C)[C@H](NC[C@@H](N)CS)C(=O)Nc1ccccc1` (stereo partly specified), the IC50 in experiment [1] came to 70 nM.
Same read-out and setting: then `CCC(C)[C@H](NC[C@@H](N)CS)C(=O)NCCCc1ccccc1` (stereo partly specified), with 350 nM; and `CCC(C)[C@@H](CNCCc1ccccc1)NC(=O)[C@@H](N)CS` (stereo partly specified), with 9000 nM.
Regarding `CC[C@H](C)[C@H](NC(=O)[C@@H](N)CS)C(=O)NCCc1ccccc1` (H-Cys-Ile-NHPhenethyl), the Cytotoxic endpoint with NIH3T3 is >100 µM. In addition, in experiment [1], the IC50 is 1000 nM.
The matching figures for `CCC(C)[C@H](NC[C@@H](N)CS)C(=O)NCCc1ccccc1` (stereo partly specified): 10 µM and 707 nM.
Turning to `CCC(C)[C@H](NC[C@@H](N)CS)C(=O)Nc1cccc(C)c1C` (stereo partly specified), in the experiment on NIH3T3, the Cytotoxic endpoint turned out to be 10 µM. Besides, the IC50 in experiment [1] is 40 nM; in experiment [2], 8200 nM.
Regarding `CCC(C)[C@H](NC[C@@H](N)CS)C(=O)NCc1ccccc1` (stereo partly specified), the values for the IC50 in experiment [1] and in experiment [2] were 450 nM and 86000 nM, respectively.
`CCC(C)[C@H](NC[C@@H](N)CS)C(=O)Nc1ccc(C)cc1C` (stereo partly specified) came in with a Cytotoxic endpoint with NIH3T3 of 5 µM. In addition, the IC50 in experiment [1] was 60 nM.
The matching figures for `CCC(C)[C@H](NC[C@H](C)N)C(=O)NCCc1ccccc1` (stereo partly specified): >100 µM and > 10000 nM.
